From ChEMBL document CHEMBL5653631, “A Potent and Selective ULK1 Inhibitor Suppresses Autophagy and Sensitizes Cancer Cells to Nutrient Stress” (iScience, 2018)
Each block holds one molecule with its values, some of them ahead of it.

Tests used:
[1] = target: Leucine-rich repeat serine/threonine-protein kinase 2 (Homo sapiens) (UniProt Q5S007); experiment: Inhibition of human recombinant LRRK2 at 500 nM in presence of ATP by radiometric assay relative to control
[2] = target: T1, Serine/threonine-protein kinase 17A (Homo sapiens) (UniProt Q9UEE5); experiment: Inhibition of human recombinant DRAK1 at 500 nM related to control ULK1
T1 sequence (whole entry): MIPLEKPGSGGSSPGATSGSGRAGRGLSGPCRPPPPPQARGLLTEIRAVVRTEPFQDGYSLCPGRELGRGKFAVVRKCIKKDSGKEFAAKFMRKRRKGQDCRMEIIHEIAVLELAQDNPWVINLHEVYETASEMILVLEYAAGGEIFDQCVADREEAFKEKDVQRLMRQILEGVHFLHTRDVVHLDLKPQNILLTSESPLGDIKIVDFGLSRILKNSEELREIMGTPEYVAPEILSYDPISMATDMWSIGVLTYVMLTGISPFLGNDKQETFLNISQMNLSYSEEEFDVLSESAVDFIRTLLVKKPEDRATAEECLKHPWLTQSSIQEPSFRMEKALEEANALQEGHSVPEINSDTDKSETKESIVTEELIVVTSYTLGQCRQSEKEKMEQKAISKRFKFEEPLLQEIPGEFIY

[3] = target: RAC-gamma serine/threonine-protein kinase (Homo sapiens) (UniProt Q9Y243); experiment: Inhibition of human recombinant AKT3 at 500 nM in presence of ATP by radiometric assay relative to control
Chain of RAC-gamma serine/threonine-protein kinase (Homo sapiens) (Q9Y243 whole entry): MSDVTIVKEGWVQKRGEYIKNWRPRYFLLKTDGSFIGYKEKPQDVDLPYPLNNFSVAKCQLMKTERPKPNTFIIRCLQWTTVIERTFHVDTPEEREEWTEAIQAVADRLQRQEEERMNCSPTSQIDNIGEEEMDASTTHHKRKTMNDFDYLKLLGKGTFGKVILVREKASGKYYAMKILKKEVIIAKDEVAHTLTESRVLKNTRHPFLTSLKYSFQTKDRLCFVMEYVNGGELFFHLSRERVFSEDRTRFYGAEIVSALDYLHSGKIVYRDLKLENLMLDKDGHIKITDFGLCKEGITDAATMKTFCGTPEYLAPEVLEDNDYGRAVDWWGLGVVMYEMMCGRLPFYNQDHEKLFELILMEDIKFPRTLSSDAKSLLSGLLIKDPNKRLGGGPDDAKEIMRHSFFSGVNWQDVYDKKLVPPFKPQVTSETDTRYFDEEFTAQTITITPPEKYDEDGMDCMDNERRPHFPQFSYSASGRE
Method in brief: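 Panel of 327 recombinant human kinases in radiometric activity assays, each screened in duplicate at a single inhibitor concentration; percent activity remaining relative to vehicle control, percent inhibition taken as 100 minus activity remaining.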

[4] = target: T2, Serine/threonine-protein kinase A-Raf (Homo sapiens) (UniProt P10398); experiment: Inhibition of human recombinant ARAF at 500 nM related to control ULK1
T2 sequence (whole entry): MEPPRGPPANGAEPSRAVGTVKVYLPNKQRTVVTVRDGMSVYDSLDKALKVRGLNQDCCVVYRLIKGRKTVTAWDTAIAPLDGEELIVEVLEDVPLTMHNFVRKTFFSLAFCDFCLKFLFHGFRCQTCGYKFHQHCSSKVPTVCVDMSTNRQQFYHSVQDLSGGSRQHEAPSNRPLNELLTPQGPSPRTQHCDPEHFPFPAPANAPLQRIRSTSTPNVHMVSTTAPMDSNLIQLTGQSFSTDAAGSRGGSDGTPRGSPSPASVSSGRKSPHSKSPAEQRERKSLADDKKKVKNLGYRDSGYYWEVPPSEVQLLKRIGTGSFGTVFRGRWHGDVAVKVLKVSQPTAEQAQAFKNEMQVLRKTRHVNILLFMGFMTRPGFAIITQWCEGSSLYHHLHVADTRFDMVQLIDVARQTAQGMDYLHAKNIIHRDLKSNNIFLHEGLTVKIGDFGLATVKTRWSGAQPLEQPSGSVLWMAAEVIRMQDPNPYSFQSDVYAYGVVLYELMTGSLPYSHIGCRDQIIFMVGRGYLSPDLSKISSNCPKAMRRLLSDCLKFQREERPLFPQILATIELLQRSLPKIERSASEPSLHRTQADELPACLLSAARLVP
Method in brief: (§1)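 Panel of 327 recombinant human kinases, each assayed in vitro by radiometric activity assay in duplicate at a single inhibitor concentration per compound, chosen with reference to its ULK1 inhibition. Activity remaining was expressed as percent of vehicle control, and percent inhibition was calculated as 100 minus percent activity remaining.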

[5] = target: T3, Beta-adrenergic receptor kinase 1 (Homo sapiens) (UniProt P25098); experiment: Inhibition of human recombinant BARK1 at 15 nM in presence of ATP by radiometric assay relative to control
T3 sequence (whole entry): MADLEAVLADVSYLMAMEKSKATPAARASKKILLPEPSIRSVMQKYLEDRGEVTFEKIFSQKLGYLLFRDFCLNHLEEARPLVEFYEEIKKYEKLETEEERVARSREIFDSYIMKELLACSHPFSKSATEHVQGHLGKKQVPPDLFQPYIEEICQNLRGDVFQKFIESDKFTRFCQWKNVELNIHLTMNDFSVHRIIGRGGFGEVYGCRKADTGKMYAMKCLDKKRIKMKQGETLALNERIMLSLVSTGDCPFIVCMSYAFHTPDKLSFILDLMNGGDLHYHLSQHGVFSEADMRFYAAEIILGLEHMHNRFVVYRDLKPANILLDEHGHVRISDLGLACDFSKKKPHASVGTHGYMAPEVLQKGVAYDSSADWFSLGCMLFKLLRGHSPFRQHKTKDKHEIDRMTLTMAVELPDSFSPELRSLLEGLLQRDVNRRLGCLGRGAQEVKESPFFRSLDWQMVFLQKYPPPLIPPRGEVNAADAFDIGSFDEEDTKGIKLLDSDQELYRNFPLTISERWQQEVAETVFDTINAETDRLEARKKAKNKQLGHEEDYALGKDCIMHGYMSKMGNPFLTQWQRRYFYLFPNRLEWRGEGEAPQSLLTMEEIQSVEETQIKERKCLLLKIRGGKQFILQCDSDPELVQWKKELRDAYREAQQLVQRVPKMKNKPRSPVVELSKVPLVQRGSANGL
Method in brief: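 Part of a radiometric in vitro activity panel of 327 recombinant human kinases. Each kinase was tested in duplicate at one inhibitor concentration. Activity remaining was expressed as a percentage of the vehicle control, and percent inhibition was taken as 100 minus that value.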

[6] = target: Serine/threonine-protein kinase ATR (Homo sapiens) (UniProt Q13535); experiment: Inhibition of human recombinant ATR at 15 nM related to control ULK1; method in brief: as §1
[7] = target: Serine/threonine-protein kinase Chk2 (Homo sapiens) (UniProt O96017); experiment: Inhibition of human recombinant CHK2 at 15 nM in presence of ATP by radiometric assay relative to control
Chain of Serine/threonine-protein kinase Chk2 (Homo sapiens) (O96017 whole entry): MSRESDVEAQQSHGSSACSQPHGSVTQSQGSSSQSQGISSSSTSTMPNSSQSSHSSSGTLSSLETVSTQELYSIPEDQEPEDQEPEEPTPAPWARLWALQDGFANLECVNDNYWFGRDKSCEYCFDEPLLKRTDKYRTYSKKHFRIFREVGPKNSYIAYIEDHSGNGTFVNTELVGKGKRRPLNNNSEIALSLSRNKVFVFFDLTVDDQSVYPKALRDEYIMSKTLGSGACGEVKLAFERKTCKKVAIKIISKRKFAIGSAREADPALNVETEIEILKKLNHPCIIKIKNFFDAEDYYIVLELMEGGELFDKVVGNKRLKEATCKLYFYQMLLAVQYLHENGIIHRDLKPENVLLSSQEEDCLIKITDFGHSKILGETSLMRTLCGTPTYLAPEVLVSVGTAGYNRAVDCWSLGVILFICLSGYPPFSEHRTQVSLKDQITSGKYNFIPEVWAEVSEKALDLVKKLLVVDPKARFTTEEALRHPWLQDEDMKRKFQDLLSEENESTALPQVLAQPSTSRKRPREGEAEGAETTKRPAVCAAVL

[8] = target: Glycogen synthase kinase-3 beta (Homo sapiens) (UniProt P49841); experiment: Inhibition of human recombinant GSK3B at 15 nM related to control ULK1
Chain of Glycogen synthase kinase-3 beta (Homo sapiens) (P49841 whole entry, looked up): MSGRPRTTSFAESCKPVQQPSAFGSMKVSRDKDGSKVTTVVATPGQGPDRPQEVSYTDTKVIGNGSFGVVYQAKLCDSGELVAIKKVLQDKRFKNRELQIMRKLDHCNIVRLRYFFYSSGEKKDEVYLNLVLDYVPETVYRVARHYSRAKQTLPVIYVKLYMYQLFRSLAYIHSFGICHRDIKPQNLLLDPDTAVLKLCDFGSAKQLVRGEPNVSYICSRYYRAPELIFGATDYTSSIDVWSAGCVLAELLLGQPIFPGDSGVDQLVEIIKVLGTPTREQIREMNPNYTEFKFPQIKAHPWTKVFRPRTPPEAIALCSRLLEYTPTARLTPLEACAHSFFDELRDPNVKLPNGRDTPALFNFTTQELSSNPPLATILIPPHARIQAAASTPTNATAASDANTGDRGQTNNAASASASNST

[9] = target: Focal adhesion kinase 1 (Homo sapiens) (UniProt Q05397); experiment: Inhibition of human recombinant FAK at 40 nM in presence of ATP by radiometric assay relative to control
[10] = target: Protein kinase C beta type (Homo sapiens) (UniProt P05771); experiment: Inhibition of human recombinant PKCb at 40 nM related to control ULK1
Chain of Protein kinase C beta type (Homo sapiens) (P05771 2-671 limits assumed): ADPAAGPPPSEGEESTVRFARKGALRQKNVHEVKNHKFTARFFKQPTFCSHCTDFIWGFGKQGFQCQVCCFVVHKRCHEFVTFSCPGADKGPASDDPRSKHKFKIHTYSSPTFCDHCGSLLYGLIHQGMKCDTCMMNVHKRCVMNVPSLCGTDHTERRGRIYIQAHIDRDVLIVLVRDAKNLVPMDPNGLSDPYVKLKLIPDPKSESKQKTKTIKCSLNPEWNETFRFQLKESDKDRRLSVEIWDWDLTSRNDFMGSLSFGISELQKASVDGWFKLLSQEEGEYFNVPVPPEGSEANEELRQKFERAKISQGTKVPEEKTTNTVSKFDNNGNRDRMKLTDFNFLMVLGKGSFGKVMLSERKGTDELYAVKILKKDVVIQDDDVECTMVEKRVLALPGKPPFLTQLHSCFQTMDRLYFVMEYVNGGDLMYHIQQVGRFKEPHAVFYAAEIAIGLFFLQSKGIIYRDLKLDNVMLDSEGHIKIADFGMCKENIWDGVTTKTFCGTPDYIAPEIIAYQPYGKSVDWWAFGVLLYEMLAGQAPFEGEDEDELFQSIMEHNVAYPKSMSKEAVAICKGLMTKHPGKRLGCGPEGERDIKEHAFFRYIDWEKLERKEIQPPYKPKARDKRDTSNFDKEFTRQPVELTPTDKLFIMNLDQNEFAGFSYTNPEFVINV

[11] = target: Rho-associated protein kinase 1 (Homo sapiens) (UniProt Q13464); experiment: Inhibition of human recombinant ROCK1 at 40 nM related to control ULK1
[12] = target: Serine/threonine-protein kinase 4 (Homo sapiens) (UniProt Q13043); experiment: Inhibition of human recombinant MST1 at 40 nM in presence of ATP by radiometric assay relative to control

Chain of Leucine-rich repeat serine/threonine-protein kinase 2 (Homo sapiens) (Q5S007 whole entry): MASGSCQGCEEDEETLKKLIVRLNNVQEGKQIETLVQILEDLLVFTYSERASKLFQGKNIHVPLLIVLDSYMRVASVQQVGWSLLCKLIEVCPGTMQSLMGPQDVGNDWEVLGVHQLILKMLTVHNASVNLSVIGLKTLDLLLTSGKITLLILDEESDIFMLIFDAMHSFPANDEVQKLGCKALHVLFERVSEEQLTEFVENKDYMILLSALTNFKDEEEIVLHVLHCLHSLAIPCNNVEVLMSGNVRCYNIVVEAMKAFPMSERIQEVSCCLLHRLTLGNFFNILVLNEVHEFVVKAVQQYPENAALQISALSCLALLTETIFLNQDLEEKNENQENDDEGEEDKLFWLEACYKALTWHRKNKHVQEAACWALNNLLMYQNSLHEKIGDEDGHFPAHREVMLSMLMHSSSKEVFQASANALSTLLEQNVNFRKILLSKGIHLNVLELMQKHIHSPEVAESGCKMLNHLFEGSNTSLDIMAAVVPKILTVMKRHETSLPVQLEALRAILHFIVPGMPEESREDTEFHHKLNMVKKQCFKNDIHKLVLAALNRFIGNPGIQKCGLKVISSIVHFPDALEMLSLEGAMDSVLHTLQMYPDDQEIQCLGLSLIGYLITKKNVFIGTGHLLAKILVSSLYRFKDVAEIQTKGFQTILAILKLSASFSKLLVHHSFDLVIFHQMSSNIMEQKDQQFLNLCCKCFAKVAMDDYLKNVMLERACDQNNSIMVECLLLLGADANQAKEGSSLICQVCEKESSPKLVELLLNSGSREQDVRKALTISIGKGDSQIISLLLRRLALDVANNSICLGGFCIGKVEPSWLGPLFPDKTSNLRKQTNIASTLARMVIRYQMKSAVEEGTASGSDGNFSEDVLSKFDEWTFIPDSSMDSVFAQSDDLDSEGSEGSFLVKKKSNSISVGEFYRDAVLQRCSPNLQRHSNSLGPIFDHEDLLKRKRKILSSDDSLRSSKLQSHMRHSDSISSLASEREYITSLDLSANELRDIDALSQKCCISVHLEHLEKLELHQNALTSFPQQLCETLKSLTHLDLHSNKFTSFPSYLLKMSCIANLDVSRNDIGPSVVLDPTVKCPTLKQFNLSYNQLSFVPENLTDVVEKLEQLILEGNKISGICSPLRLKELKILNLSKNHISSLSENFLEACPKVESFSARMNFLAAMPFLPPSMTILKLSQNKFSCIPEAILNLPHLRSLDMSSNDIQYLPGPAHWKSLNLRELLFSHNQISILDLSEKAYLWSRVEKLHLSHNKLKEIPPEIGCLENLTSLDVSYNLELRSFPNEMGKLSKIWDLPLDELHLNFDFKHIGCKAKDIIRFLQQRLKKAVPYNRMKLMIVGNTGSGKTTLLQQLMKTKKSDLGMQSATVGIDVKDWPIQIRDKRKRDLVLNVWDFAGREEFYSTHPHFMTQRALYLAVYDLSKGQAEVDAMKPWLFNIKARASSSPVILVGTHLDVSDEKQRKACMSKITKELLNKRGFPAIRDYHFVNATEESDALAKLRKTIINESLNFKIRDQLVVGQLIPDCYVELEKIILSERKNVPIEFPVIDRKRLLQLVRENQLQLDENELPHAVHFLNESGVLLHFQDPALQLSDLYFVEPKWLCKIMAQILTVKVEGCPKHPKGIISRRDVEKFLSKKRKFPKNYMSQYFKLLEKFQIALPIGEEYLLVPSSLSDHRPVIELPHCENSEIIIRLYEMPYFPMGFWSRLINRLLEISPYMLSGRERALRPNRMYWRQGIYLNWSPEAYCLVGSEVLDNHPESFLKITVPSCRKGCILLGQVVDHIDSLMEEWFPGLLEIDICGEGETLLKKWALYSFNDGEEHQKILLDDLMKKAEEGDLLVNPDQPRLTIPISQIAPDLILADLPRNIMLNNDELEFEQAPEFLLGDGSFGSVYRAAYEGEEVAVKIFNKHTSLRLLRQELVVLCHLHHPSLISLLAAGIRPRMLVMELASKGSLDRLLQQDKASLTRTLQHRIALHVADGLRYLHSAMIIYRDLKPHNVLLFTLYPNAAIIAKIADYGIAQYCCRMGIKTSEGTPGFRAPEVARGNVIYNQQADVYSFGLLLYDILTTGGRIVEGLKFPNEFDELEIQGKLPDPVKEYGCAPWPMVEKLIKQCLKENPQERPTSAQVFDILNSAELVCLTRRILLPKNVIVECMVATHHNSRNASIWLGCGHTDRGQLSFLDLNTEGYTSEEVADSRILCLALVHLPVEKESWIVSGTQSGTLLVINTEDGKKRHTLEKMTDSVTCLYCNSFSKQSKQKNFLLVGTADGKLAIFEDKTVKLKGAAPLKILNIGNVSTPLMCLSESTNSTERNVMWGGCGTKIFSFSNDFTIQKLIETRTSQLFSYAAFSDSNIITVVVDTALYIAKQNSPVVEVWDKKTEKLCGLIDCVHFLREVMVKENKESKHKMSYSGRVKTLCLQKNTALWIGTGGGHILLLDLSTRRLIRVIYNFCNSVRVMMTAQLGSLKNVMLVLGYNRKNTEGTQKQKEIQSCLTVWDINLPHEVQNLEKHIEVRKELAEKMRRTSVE

inhibition [1]: 35%
fold change (FC) [2]: 0
inhibition [3]: 5%
fold change (FC) [4]: 0
Compound: CNC(=O)c1ccccc1Oc1nc(Nc2cc(OC)c(OC)c(OC)c2)ncc1Br

inhibition [5]: 0%
fold change (FC) [6]: 0.05
inhibition [7]: 0%
fold change (FC) [8]: 0.13
Compound: CC(C)[C@H](NC(=O)c1cc(-c2cnn3cc(-c4ccc(OCCN5CCCCC5)cc4)cnc23)cs1)C(F)(F)F

inhibition [9]: 0%
fold change (FC) [10]: 0.04
fold change (FC) [11]: 0
inhibition [12]: 0%
Compound: O=C(N[C@@H](C1CC1)C(F)(F)F)c1cc(-c2cnn3cc(-c4ccc(F)cc4)cnc23)cs1
